Columns and labels:
[1] = test system: Rattus norvegicus; test: AUC (0 to t) in rat at 10 mg/kg, ip; type: ADME, organism-based, Plasma; parameters: dose 10 mg/kg, route intraperitoneal; settings: in vivo
[2] = test system: Rattus norvegicus; test: (§1) Cmax in rat at 10 mg/kg, ip; type: ADME, organism-based; parameters: dose 10 mg/kg, route intraperitoneal; settings: in vivo
Summary of the method: (§2)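 Intraperitoneal dosing in rats at 10 mg/kg, sodium salt form, sterile water vehicle. Cmax is the maximum compound concentration detected in plasma, and terminal half-life was derived from the plasma profile.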

[3] = test system: Rattus norvegicus; test: Volume of distribution in rat at 10 mg/kg, ip; type: ADME, organism-based; parameters: dose 10 mg/kg, route intraperitoneal; settings: in vivo
Summary of the method: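 Intraperitoneal dose of 10 mg/kg in rats, given as sodium salt in sterile water; plasma PK parameters including volume of distribution.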

[4] = test system: Rattus norvegicus; test: AUC (0 to t) in rat at 10 mg/kg, po; type: ADME, organism-based, Plasma; parameters: dose 10 mg/kg, route oral; settings: in vivo
Summary of the method: (§3)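 Sodium salt given orally at 10 mg/kg in sterile water to rats, n = 3 (n = 5 for one compound). Plasma was sampled over time for Cmax, Tmax, AUC(0–t), t1/2 and oral bioavailability. Brain and plasma were harvested at or near Tmax to measure levels and the brain:plasma ratio.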

[5] = test system: Rattus norvegicus; test: Cmax in rat at 10 mg/kg, po; type: ADME, organism-based; parameters: dose 10 mg/kg, route oral; settings: in vivo
Summary of the method: (§4)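 Sodium salts were given to rats by oral dose at 10 mg/kg in sterile water, with n = 3 or 5 animals per compound. Plasma concentration was measured over time to give Cmax, Tmax, terminal half-life and oral bioavailability (F). Brain and plasma were taken at or near Tmax.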

[6] = test system: Rattus norvegicus; test: Volume of distribution in rat at 10 mg/kg, po; type: ADME, organism-based; parameters: dose 10 mg/kg, route oral; settings: in vivo
Summary of the method: (§5)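 Rats dosed orally at 10 mg/kg as sodium salts in sterile water, n = 3 (n = 5 for one compound). Plasma sampled for PK parameters; brain and plasma harvested at or near Tmax for levels and brain:plasma ratio.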

[7] = test system: Rattus norvegicus; test: Tmax in rat at 10 mg/kg, po; type: ADME, organism-based; parameters: dose 10 mg/kg, route oral; settings: in vivo
[8] = test system: Rattus norvegicus; test: Cmax in rat at 2 mg/kg, iv; type: ADME, organism-based; parameters: dose 2 mg/kg, route intravenous; settings: in vivo
Summary of the method: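 Rats received sodium salts intravenously at 2 mg/kg in sterile water. Cmax is the maximum compound concentration detected in plasma, and terminal half-life was derived from the plasma concentration–time profile.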

[9] = test system: Rattus norvegicus; test: Oral bioavailability in rat at 10 mg/kg; type: ADME, organism-based; settings: in vivo; summary of the method: as §4
[10] = test system: Rattus norvegicus; test: AUC (0 to t) in rat at 2 mg/kg, iv; type: ADME, organism-based, Plasma; parameters: dose 2 mg/kg, route intravenous; settings: in vivo
[11] = test system: Rattus norvegicus; test: Volume of distribution in rat at 2 mg/kg, iv; type: ADME, organism-based; parameters: dose 2 mg/kg, route intravenous; settings: in vivo
Summary of the method: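 Intravenous dose of 2 mg/kg in rats, given as sodium salt in sterile water; plasma PK parameters including volume of distribution.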

[12] = test system: Rattus norvegicus; test: Ratio of drug level in brain to plasma in rat at 10 mg/kg, po
[13] = test system: Plasma; test: Plasma concentration in rat at 10 mg/kg, po; type: ADME, organism-based; parameters: dose 10 mg/kg, route oral; settings: in vivo; summary of the method: as §5
[14] = as §1; type: ADME, organism-based; parameters: dose 10 mg/kg, route intraperitoneal; settings: in vivo; summary of the method: as §2
[15] = test system: Brain; test: Drug level in rat brain at 10 mg/kg, po; type: ADME, organism-based; parameters: dose 10 mg/kg, route oral; settings: in vivo, read-out: Drug uptake; summary of the method: as §3

Compound | AUCt [1] [µM·h] | Cmax [2] [nM] | Vd [3] [mL] | AUCt [4] [µM·h] | Cmax [5] [nM] | Vd [6] [mL] | Tmax [7] [min] | Cmax [8] [nM] | F [9] [%] | AUCt [10] [µM·h] | Vd [11] [mL] | BPR [12] | concentration [13] [nM] | Cmax [14] [nM] | concentration [15] [nM]
O=C([O-])c1cc(-c2cccc(-c3ccc4c(c3)CN(C3CCCC3)C4=O)c2)ccc1Cl.[Na+] | 3.23 | 2000 | 21.2 | 2.67 | 400 | 96.2 | 30 |  |  |  |  |  |  |  | 
O=C([O-])c1cc(-c2cccc(COc3ccc4c(c3)CN(C3CCCC3)C4=O)c2)ccc1Cl.[Na+] |  |  |  | 42.5 | 3000 | 3 |  | 28200 | 71.4 | 11.8 | 0.6 | 0.039 |  |  | 
O=C([O-])c1cc(-c2cccc(COc3ccc4c(=O)n(C5CC5)sc4c3)c2)ccc1Cl.[Na+] | 25.8 |  | 2.4 | 61.5 | 8500 | 4.1 | 60 |  |  |  |  | 0.04 | 800 | 9600 | 30
O=C([O-])c1cc(-c2cccc(COc3ccc4c(c3)CN(C3CCCC3)C4=O)c2)ccc1O.[Na+] |  |  |  | 7.1 | 1600 | 28 | 30 | 3900 | 109.2 | 2.57 | 4.3 | 0.0335 | 210 |  | 7.1
COc1ccc(C(=O)[O-])cc1-c1cccc(COc2ccc3c(c2)CN(C2CCCC2)C3=O)c1.[Na+] |  |  |  | 12 | 4000 | 10875.2 | 30 | 5600 | 84.8 | 6.7 | 4620 | 0.13 | 1460 |  | 180

— ChEMBL document CHEMBL2177081, “Orally active metabotropic glutamate subtype 2 receptor positive allosteric modulators: structure-activity relationships and assessment in a rat model of nicotine dependence” (J Med Chem, 2012)
